From ChEMBL document CHEMBL4219232, “Discovery of novel serine palmitoyltransferase inhibitors as cancer therapeutic agents” (Bioorg Med Chem, 2018) come the findings set out here.

One data set has as its system HCC4006. Put plainly: Growth inhibition of human HCC4006 cells assessed as inflection point after 5 days by cell-titer-glo luminescent cell viability assay. In kind it is functional. In a few lines:
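HCC4006 cells were grown in RPMI with 10% FBS and penicillin/streptomycin, seeded at 250 cells/well and cultured overnight. Cells were then exposed to compound for 5 days, and the medium was replaced with CellTiter-Glo reagent for a luminescence read. The IP is the concentration at the inflection point of the dose-response curve, n = 2.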

A short description of data set [1]: Clearance in human liver microsomes in presence of NADPH. It is filed as ADME, microsome. The settings on record: read-out: CLH. In a few lines: (§1)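 Metabolic clearance was measured in human or mouse liver microsomes with NADPH, n = 2, in μL/min/mg.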
The nature of data set [2]: Clearance in mouse liver microsomes in presence of NADPH. It is filed as ADME, microsome. To be noted: read-out: CLH. In a few lines: as §1
Background: Liver microsomes are vesicles of endoplasmic reticulum, rich in cytochrome P450 enzymes.

A short description of data set [3]: Oral bioavailability in non-fasted mouse at 1 mg/kg administered as cassette dosing by LC/MS/MS analysis. In kind it is ADME, organism-based. To be noted: in vivo. In a few lines: (§2)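 Non-fasted mice received compounds as cassettes, intravenously at 0.1 mg/kg (10 compounds per cassette) or orally at 1 mg/kg (5 compounds per cassette). Blood was collected and centrifuged to plasma. Plasma was deproteinized with acetonitrile and centrifuged before analysis. Parameters are means of n = 3.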

Data set [4] concerns the target T1, Serine palmitoyltransferase 2 (Homo sapiens, UniProt O15270).
T1 sequence (O15270 whole entry): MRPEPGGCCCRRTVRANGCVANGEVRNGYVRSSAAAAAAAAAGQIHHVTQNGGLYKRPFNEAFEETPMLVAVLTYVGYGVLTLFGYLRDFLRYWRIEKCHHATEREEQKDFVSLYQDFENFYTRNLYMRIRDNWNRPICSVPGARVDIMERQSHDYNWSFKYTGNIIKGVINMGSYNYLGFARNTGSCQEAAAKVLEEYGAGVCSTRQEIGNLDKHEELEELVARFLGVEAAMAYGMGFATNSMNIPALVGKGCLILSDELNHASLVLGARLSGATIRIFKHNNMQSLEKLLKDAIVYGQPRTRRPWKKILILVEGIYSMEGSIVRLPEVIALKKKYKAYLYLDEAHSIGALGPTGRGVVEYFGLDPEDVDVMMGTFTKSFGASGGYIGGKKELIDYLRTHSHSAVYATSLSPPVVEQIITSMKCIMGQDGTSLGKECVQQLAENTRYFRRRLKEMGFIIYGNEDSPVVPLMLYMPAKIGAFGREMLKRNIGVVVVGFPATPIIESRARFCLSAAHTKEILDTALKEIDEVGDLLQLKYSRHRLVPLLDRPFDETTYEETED
The data set is described as follows: Inhibition of human SPT2 transfected in Freestyle293 cells using L-serine and palmitoyl-CoA as substrate preincubated for 60 mins followed by substrate addition measured after 15 mins by mass spectrometric analysis. In kind it is cell-based.

The nature of data set [5]: Inhibition of SPT in human HCC4006 cells assessed as reduction in ceramide content after 24 hrs in presence of C16-ceramide-d31/C14-phosphatidylcholine-d72 by LC/MS analysis. To be noted: HCC4006, 24 h.
The nature of data set [6]: Growth inhibition of human PL21 cells after 5 days by cell-titer-glo luminescent cell viability assay. To be noted: for IC50: Homo sapiens, PL-21, 120 h. In kind it is functional.
A short description of data set [7]: Thermodynamic solubility in Japanese pharmacopoeia disintegration test solution 2 at 6.8. In kind it is physicochemical. The settings on record: Japanese pharmacopoeia disintegration test solution 2, pH 6.8; read-out: Therm_solubility. In a few lines: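 Thermodynamic solubility was measured in Japanese Pharmacopoeia disintegration test solution 2 at pH 6.8.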

Data set [8] can be described thus: Volume of distribution at steady state in non-fasted mouse at 0.1 mg/kg, iv administered as cassette dosing by LC/MS/MS analysis. It is filed as ADME, organism-based. To be noted: in vivo, read-out: Vdss. In a few lines:
as §2

Data set [9] can be described thus: Total clearance in non-fasted mouse at 0.1 mg/kg, iv administered as cassette dosing by LC/MS/MS analysis. It is filed as ADME, organism-based. The settings on record: in vivo. In a few lines:
as §2

Data set [10] is described as follows: Cmax in non-fasted mouse at 1 mg/kg, po administered as cassette dosing by LC/MS/MS analysis. To be noted: in vivo. More on the design: dose 1 mg/kg, route oral. It is filed as ADME, organism-based. In a few lines: as §2
Data set [11] can be described thus: Tmax in non-fasted mouse at 1 mg/kg, po administered as cassette dosing by LC/MS/MS analysis. The settings on record: in vivo. It is filed as ADME, organism-based. In a few lines:
as §2

The nature of data set [12]: AUC in non-fasted mouse at 1 mg/kg, po administered as cassette dosing by LC/MS/MS analysis. In kind it is ADME, organism-based. The settings on record: in vivo. In a few lines: as §2
Data set [13] in a line: MRT in non-fasted mouse at 1 mg/kg, po administered as cassette dosing by LC/MS/MS analysis. It is filed as ADME, organism-based. The settings on record: in vivo. In a few lines:
as §2

Data set [14] deals with Mus musculus. The data set is described as follows: In vivo inhibition of SPT in tumors of human HCC1806 cells xenografted in mouse assessed as reduction in 3-KDS levels at 10 mg/kg, po measured after 8 hrs post dose by LC/MS analysis relative to control. In kind it is functional. In a few lines: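 HCC1806 breast cancer xenograft mice were dosed orally at 10 mg/kg. Tumor 3-KDS was quantified by LC/MS 8 h after dosing and compared with vehicle. Data are mean ± SD, n = 5, analysed by Dunnett's test.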
On the technique in general: In xenograft studies the graft and the host belong to different species.

The nature of data set [15]: Antitumor activity against human PL21 cells xenografted in mouse at 10 mg/kg, po administered every other day for 2 weeks relative to control. It is filed as functional. In a few lines:
(§3)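 PL-21 xenograft mice, n = 6 per group. Compound was suspended in 0.5% aqueous methylcellulose and given orally every other day for two weeks at 10 or 30 mg/kg. Tumor volume and body weight were followed. T/C is the median tumor weight of the treated group divided by that of the control group.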

Data set [16] can be described thus: Antitumor activity against human PL21 cells xenografted in mouse at 30 mg/kg, po administered every other day for 2 weeks relative to control. It is filed as functional. In a few lines: as §3
Data set [17] has as its system Mus musculus. Put plainly: Toxicity in mouse xenografted with human PL21 cells assessed as body weight loss at 10 to 30 mg/kg, po administered every other day for 2 weeks. It is filed as organism-based. The settings on record: in vivo, 336 h. In a few lines:
as §3

Data set [18] is described as follows: Permeability of the compound from apical to basolateral side at pH 7.8 by PAMPA. On the technique in general: PAMPA measures passive passage across an artificial lipid membrane.

Converted amounts (≈) assume the structure as drawn.

In the case of `COc1ccc(C(=O)N2CC[C@H](NC(=O)c3ccccc3Cl)[C@@H](c3ccccc3)C2)cc1OC`, the IP in the data set on HCC4006 is recorded as above 30000 nM.
One may read the bioavailability as dose-corrected exposure relative to a reference, in per cent. Low readings indicate poor availability, high ones good availability. Consider `COc1ccc(C(=O)N2CCC(NC(=O)c3ccccc3Cl)c3c2cnn3C)cc1OC` (racemic), for which, in the data set with HCC4006, the IP came to 250 nM. The microsomal CLint in data set [1] and in data set [2] was 6 µL/min/mg each time. For the same compound, the bioavailability in [3] was determined as 28%.
Broadly, the IC50 is the concentration that gives 50% inhibition. `CCCCCCC(=O)CCCCCC/C=C/C[C@@H](O)[C@H](O)[C@@](N)(CO)C(=O)O` [MYRIOCIN]: the IC50 in data set [4] was determined as 0.13 nM; in [5], 1.5 nM; in data set [6], 7.8 nM. Besides, the IP in the data set on HCC4006 is listed as 2.1 nM. This compound also displayed an Imax in data set [6] above 90%.
For the compound `COc1ccc(C(=O)N2CCC(Nc3ccc(Cl)cc3)c3ccc(Cl)cc32)cc1OC` (stereo not given), in the data set on HCC4006, the IP was 12000 nM.
By clearance is commonly meant the volume of plasma or blood freed of the substance per unit of time. Higher therefore signals a high capacity for elimination. As usually defined, the Cmax is the peak of the concentration-time curve. One may read the Tmax as the time from dosing to the highest level. A word on the AUC: it is the area under the concentration-time curve, a measure of exposure. High values mean high exposure, low ones low exposure. A word on the MRT: it is a mean duration of stay, worked out from the concentration-time curve. As a reminder, the inhibition in vivo is the share of the control response that was lost under treatment. The term T/C denotes the result in the treated group divided by that in the control group, in per cent. In general, Papp refers to a coefficient for how fast a substance crosses the barrier. With `COc1cc(C(=O)N2CC[C@H](NC(=O)c3ccccc3OC(F)(F)F)c3c2cnn3C(C)C)cnc1OC`, the IP in the data set with HCC4006 came out at 3.9 nM. Moreover, the microsomal CLint in data set [1] stood at 6 µL/min/mg; in data set [2], 5 µL/min/mg. For the same compound, the bioavailability in data set [3] was 53%. The IC50 was 2.4 nM in [5] and 4.1 nM in data set [6]. For the same compound, the Imax in data set [6] was above 90%. Besides, the solubility thermodynamic in data set [7] stood at 24 µg/mL (≈ 45 µM). The Vd in [8] came out at 1.13 L/kg. Besides, the clearance in data set [9] was 15.9 mL/min/kg. The compound also gave a Cmax in [10] of 309 ng/mL. Moreover, the time to peak (Tmax) in [11] was 0.5 h. The compound further registered an AUC in data set [12] of 572 ng·h/mL. Also, the MRT in [13] amounted to 1.4 h. The inhibition in vivo at 10 mg/kg in the data set with Mus musculus [14] was determined as 40%. Also, the values for the T/C in data set [15] and in data set [16] were 52% and 38%, respectively. In the data set on Mus musculus [17], the Activity entry was “Non-Toxic”. This compound also had an apparent permeability coefficient (Papp) in data set [18] of 16.7 ×10⁻⁶ cm/s.
Regarding `Cn1nc(C(F)(F)F)cc1C(=O)N[C@@H]1CCN(C(=O)c2cc(Cl)c3nccnc3c2)C[C@@H]1c1ccccc1`, the IP in the data set on HCC4006 was 11 nM. Also, the results for the microsomal CLint in data set [1] and in data set [2] were below 1 µL/min/mg and 60 µL/min/mg, respectively. In [3], this compound registered a bioavailability of 56%. For the same compound, the IC50 in [5] was found to be 2.3 nM; in [6] it was 11 nM. In data set [6], this compound had an Imax above 90%. In data set [7], the solubility thermodynamic stood at 8 µg/mL (≈ 14.7 µM). Further, in [8], the Vd was found to be 0.75 L/kg. In addition, in [9], the clearance is 8.45 mL/min/kg. In [10], this compound came in with a maximum concentration (Cmax) of 282 ng/mL. Also, the time of peak concentration (Tmax) in data set [11] turned out to be 1.2 h. Further, the exposure (AUC) in data set [12] turned out to be 1110 ng·h/mL. In data set [13], the MRT is 2.7 h. For the same compound, in the data set on Mus musculus [14], the inhibition in vivo at 10 mg/kg worked out at 40%. Further, the apparent permeability coefficient (Papp) in [18] worked out at 20.3 ×10⁻⁶ cm/s.
In the case of `COc1ccc(C(=O)N2CC[C@H](NC(=O)c3ccccc3Cl)[C@H](c3ccccc3)C2)cc1OC`, in the data set on HCC4006, the IP stood at 3800 nM.
For `COc1ccc(C(=O)N2CC[C@@H](NC(=O)c3ccccc3Cl)[C@@H](c3ccccc3)C2)cc1OC`, the IP in the data set with HCC4006 was found to be 14 nM. For the same compound, the microsomal CLint in [1] was 21 µL/min/mg; in [2], 245 µL/min/mg. In data set [3], the bioavailability was below 1%.
`COc1ccc(C(=O)N2CC[C@@H](NC(=O)c3ccccc3Cl)[C@H](c3ccccc3)C2)cc1OC`: the IP in the data set on HCC4006 is 570 nM.
Still for that read-out and setting: for `COc1cc(C(=O)N2CC[C@@H](NC(=O)c3ccccc3OC(F)(F)F)c3c2cnn3C(C)C)cnc1OC` the value was above 30000 nM.
On to `COc1ccc(C(=O)N2CCC(NC(=O)c3ccccc3Cl)c3ccc(Cl)cc32)cc1OC` (stereo not given), for which the IP in the data set with HCC4006 amounted to 500 nM. For the same compound, the microsomal CLint amounted to 132 µL/min/mg in data set [1] and 216 µL/min/mg in data set [2].
As for `COc1ccc(C(=O)N2CCC(NC(=O)c3ccccc3Cl)C(c3ccccc3)C2)cc1OC` (mixture of isomers), the IP in the data set with HCC4006 was 41 nM.
As for `COc1cc(C(=O)N2CCC(NC(=O)c3ccccc3OC(F)(F)F)c3c2cnn3C(C)C)cnc1OC` (racemic), the IP with HCC4006 was determined as 23 nM. The microsomal CLint in data set [1] worked out at 15 µL/min/mg. The same compound displayed a bioavailability in [3] of 25%.
